Here are results for 6 compounds from PMC5439940 (International Journal of Nanomedicine, 2017).

Data set [1] deals with ASF-LL T-cell leukemic lymphoma. The data set is described as follows: Antitumor effect in transplanted mouse T-cell leukemic lymphoma. The format is in vivo. A digest of the protocol:
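A/Sn female mice aged 6 or 12 months, one experiment per age, received 10^6 ASF-LL cells SC on day 0. Groups of n=6 got IV free parent drug (10 mg/kg) or an equivalent liposomal prodrug dose in 0.2 mL PBS/1 mM EDTA, pH 7.0, on days 3, 5, 10 and 12. Controls got vehicle. Daily survival monitoring; euthanasia at >20% weight loss and/or food rejection. Mean ± SD, Student's t-test.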

Data set [2] is described as follows: Plasma retention of liposomal MTX-DG versus intact MTX in mice. The format is in vivo. Particulars: IV. A digest of the protocol: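 Female F1(CBA × C57BL/6) mice, 20–22 g, 6–8 weeks old, received 10 mg/kg free parent drug or an equivalent liposomal prodrug dose IV by tail vein (0.2 mL). Groups of n=3 were decapitated at set times and serum collected at 600×g for 10 min. Drug was measured by RP-HPLC after HClO4 deproteinisation; prodrug by RP-HPLC with UV detection at 313 nm. Both were calibrated against spiked or extracted control serum.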

The test system of a further data set is A549 or CoLo-357 cells. The format is cell-based, human. Particulars: for Effect of inhibitor on liposome accumulation/binding: preincubation with inhibitor, then liposomes 100 μM total lipids, 37°C.

Turning to `CN(Cc1cnc2nc(N)nc(N)c2n1)c1ccc(C(=O)N[C@@H](CCC(=O)O)C(=O)O)cc1` [MTX, Methotrexate], in data set [1] (both experiments, 10 mg/kg MTX or equivalent IV on days 3, 5, 10, 12), the “Delay of palpable lymphoma appearance and tumor growth vs controls” value is “significant delay in palpable lymphoma appearance”. Moreover, the “Increase in the mean life span vs control group” value in data set [1] (first experiment, mice aged 6 months, 4 IV injections, days 3, 5, 10, 12) is 23%. Besides, the “Toxicity / tolerability in old recipient mice” value in data set [1] (second experiment, mice aged 12 months, 4 IV injections) is given as “pronounced toxicity”. The “t1/2α and t1/2β of MTX relative to MTX-DG (times lower)” value in data set [2] was “approximately 4 times”.
As to `CN(C)CCCN1c2ccccc2Sc2ccc(Cl)cc21` [chlorpromazine], the “Effect of inhibitor on liposome accumulation/binding” value in the data set with A549 or CoLo-357 cells was “concentration-dependent decrease in liposome accumulation”.
Still for that read-out and setting: the value for `COc1cc2c(c(OC)c1OC)-c1ccc(OC)c(=O)cc1[C@@H](NC(C)=O)CC2` [colchicine] was “elusive effects”; that for `C=C1[C@@H](C)[C@H]2[C@H](Cc3ccccc3)NC(=O)[C@]23OC(=O)/C=C/[C@H](O)CCC[C@@H](C)C/C=C/[C@H]3[C@@H]1O` [cytochalasin B] was “elusive effects”.
As to `COC(=O)Nc1nc2ccc(C(=O)c3cccs3)cc2[nH]1` [nocodazole], the “Effect of inhibitor on liposome accumulation/binding” value in the data set on A549 or CoLo-357 cells was “elusive effects”.
Regarding Methyl-β-cyclodextrin, the “Cell death caused by inhibitor” value in the data set with A549 or CoLo-357 cells (in the range of concentrations required for the inhibitory studies) was greater than 50%.
